According to ChEMBL document CHEMBL4038269, “Design, synthesis and evaluation of novel feruloyl-donepezil hybrids as potential multitarget drugs for the treatment of Alzheimer's disease” (Eur J Med Chem, 2017):
pEC50, pIC50: −log10 of the molar value. Activity calls are given as the source filed them.

Legend:
[1] = Antioxidant activity assessed as DPPH radical scavenging activity measured after 30 mins; type: functional
Summary of the method: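 DPPH scavenging: compound at 12.5, 25, 50 and 100 µM in ethanol (4 mL) mixed with 1 mL of 0.5 mM DPPH in ethanol. Shaken 30 min at room temperature, absorbance read at 517 nm. % inhibition = (A control − A sample)/A control × 100. Run in triplicate; EC50 obtained by linear regression of mean values.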

SH-SY5Y [2] = experiment: Antioxidant activity in human SH-SY5Y cells assessed as reduction in H2O2-induced reactive oxygen species formation measured after 24 hrs by DCFH-DA probe based fluorescence assay; type: functional, cell-based; conditions: for pIC50: Homo sapiens, SH-SY5Y, 24 h, read-out: IC50; for IC50: sh-sy5y
Acetylcholinesterase = Acetylcholinesterase (Electrophorus electricus, UniProt O42275); experiment: Inhibition of Electrophorus electricus AChE using acetylthiocholine iodide as substrate pretreated for 10 mins followed by substrate addition measured at 12 secs interval for 5 mins by Ellman's method
Mus musculus [3] = experiment: Anti-inflammatory activity in Swiss mouse model of LPS-induced peritonitis assessed as inhibition of leukocyte migration at 100 umol/kg, po pretreated for 30 mins followed by LPS challenge measured after 4 hrs by Neubauer chamber method; type: functional, organism-based
Summary of the method: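 Adult male Swiss mice (22-28 g), n=8 per group, dosed orally with 100 µmol/kg or vehicle (saline + DMSO 2%). 30 min later E. coli 026:B6 LPS, 100 µg/kg i.p. in sterile saline. Killed at 4 h by halothane overdose. Peritoneum lavaged with 10 ml PBS containing 0.5% sodium citrate. Total leukocytes counted in a Neubauer chamber, expressed as cells per cavity, mean ± SEM.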

Mus musculus [4] = experiment: Antinociceptive activity in carrageenan-induced Swiss mouse model of mechanical hyperalgesia at 100 umol/kg, po pretreated for 1 hr followed by carrageenan challenge measured at 3 hrs post dose by Von Frey filament assay; type: functional, organism-based
Summary of the method: (§1)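 Male Swiss mice (n=8) dosed orally with 100 µmol/kg or vehicle 1 h before intraplantar carrageenan (100 µg/paw). Mechanical threshold measured by up-and-down Von Frey method after 60 min acclimation on a wire screen. Started at 0.4 g filament, ≥6 trials at 10 s intervals, about 4 s per application. Reported as mean threshold in grams ± SEM.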

Mus musculus [5] = experiment: Anti-inflammatory activity in Swiss mouse assessed as reduction in carrageenan-induced paw edema at 100 umol/kg, po pretreated for 1 hr followed by carrageenan challenge after 3 hrs by plethysmometer; type: functional, organism-based
Summary of the method: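 Adult male Swiss mice (22-28 g), fasted overnight, given vehicle (DMSO 2% in sterile saline) or 100 µmol/kg orally 1 h before intraplantar carrageenan. Methods give 400 µg/20 µl and n=10 per group; figure legend gives 100 µg/paw and n=8. Right hind paw volume read by plethysmometer at 1, 3 and 5 h. Reported as change in µL from basal volume, mean ± SEM.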

SH-SY5Y [6] = experiment: Antioxidant activity in human SH-SY5Y cells assessed as reduction in H2O2-induced reactive oxygen species formation at 40 uM measured after 24 hrs by DCFH-DA probe based fluorescence assay relative to control; type: functional; design: scale not given: the % may be the effect or the level left
[7] = Cytotoxicity against human SH-SY5Y cells assessed as reduction in cell viability at 40 uM after 24 hrs by MTT assay relative to control; type: cell-based; conditions: read-out: INH
Summary of the method: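 SH-SY5Y cells seeded at 2 x 10^4 cells/well, grown 24 h, then exposed to compound 1.25–40 µM for 24 h at 37 °C. MTT (5 mg/mL in PBS) added for 2 h and formazan dissolved in isopropanol. Read at 570 nm, reference 690 nm. Viability loss reported as percent at the top concentration, 40 µM.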

SH-SY5Y [8] = experiment: Antioxidant activity in human SH-SY5Y cells assessed as reduction in H2O2-induced reactive oxygen species formation at 10 uM measured after 24 hrs by DCFH-DA probe based fluorescence assay; type: functional, cell-based
[9] = Metal chelating activity assessed as absorption maximum for compound-Cu2+ complex formation at 75 uM after 30 mins by UV-Vis spectrophotometric method (reference value: 237.2 nanometer); type: functional
Summary of the method: (§2)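 UV-Vis spectra in ethanol of compound at 75 µM alone or after 30 min incubation with CuSO4, FeSO4, FeCl3 or ZnCl2 (150 µM). Absorption maxima recorded.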

[10] = Metal chelating activity assessed as absorption maximum for compound-Fe2+ complex formation at 75 uM after 30 mins by UV-Vis spectrophotometric method (reference value: 237.2 nanometer); type: functional; summary of the method: as §2
[11] = Metal chelating activity assessed as compound-Fe3+ complex formation at 75 uM after 30 mins by UV-Vis spectrophotometric method; type: functional; summary of the method: as §2
[12] = Metal chelating activity assessed as absorption maximum for compound-Zn2+ complex formation at 75 uM after 30 mins by UV-Vis spectrophotometric method; type: functional; summary of the method: as §2
SH-SY5Y [13] = experiment: Antioxidant activity in human SH-SY5Y cells assessed as increase in GSH level at 20 uM after 24 hrs by MCB probe based assay relative to control; type: functional
Summary of the method: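 SH-SY5Y cells (DMEM, 10% FBS, 37 °C, 5% CO2) seeded at 2 x 10^4 cells/well and grown 24 h. Treated with 20 µM compound for 3-24 h. Then 50 µM monochlorobimane in PBS for 30 min at 37 °C. GSH fluorescence read at ex 360/em 465 nm, as % of control cells. Mean ± SD of three independent experiments.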

Mus musculus [14] = experiment: In vivo inhibition of COX-1 activity in carrageenan-induced Swiss mouse serum at 100 umol/kg, po pretreated for 1 hr followed by carrageenan challenge after 3 hrs by ELISA relative to control; type: functional
Summary of the method: (§3)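 Male Swiss mice given oral drug (100 µmol/kg) or vehicle 1 h before intraplantar carrageenan (legend: 400 µg/paw). At 3 h, animals anaesthetised with chloral hydrate and cardiac blood taken. Serum separated (1500 rpm, 20 min) and frozen at -70 °C. COX-1, COX-2 and 5-LOX measured by specific sandwich ELISA at 450 nm. Expressed as % enzymatic activity, mean ± SEM, n=8.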

Mus musculus [15] = experiment: In vivo inhibition of COX-2 activity in carrageenan-induced Swiss mouse serum at 100 umol/kg, po pretreated for 1 hr followed by carrageenan challenge after 3 hrs by ELISA relative to control; type: functional; summary of the method: as §3
Mus musculus [16] = experiment: Antiinflammatory activity in formalin-induced nociception Swiss mouse model assessed as reduction in time spent licking formalin injected hind paw during inflammatory phase at 100 umol/kg, po pretreated for 1 hr followed by formalin challenge measured after 20 to 30 mins; type: functional, organism-based
Summary of the method: (§4)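 Male Swiss mice (22-28 g), n=8 per group, given oral vehicle (saline + DMSO 2%) or 100 µmol/kg 1 h before formalin (5% in 0.9% saline, 20 µl) into the right hind paw sub-plantar region. Morphine 39 µmol/kg i.p. was given 30 min before. Paw-licking time recorded at 0–5 min (neurogenic phase) and 20–30 min (inflammatory phase).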

Mus musculus [17] = experiment: Neurotoxicity in Swiss mouse assessed as induction of motor impairment at 100 umol/kg, po measured after 1 hr by open filed test; type: toxicity, organism-based; conditions: in vivo
Summary of the method: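 Male Swiss mice (n=8) given vehicle or compound orally 1 h before open-field test. Crossings of the central four and peripheral 12 squares counted separately.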

Mus musculus [18] = experiment: Antinociceptive activity in carrageenan-induced Swiss mouse model of mechanical hyperalgesia at 100 umol/kg, po pretreated for 1 hr followed by carrageenan challenge measured at 3 hrs to 7 hrs post dose by Von Frey filament assay; type: functional, organism-based; summary of the method: as §1
SH-SY5Y [19] = experiment: Pro-oxidant activity in human SH-SY5Y cells assessed as increase in H2O2-induced reactive oxygen species formation at 20 to 40 uM pretreated for 24 hrs followed by H2O2 addition by DCFH-DA probe based fluorescence assay; type: ADME, cell-based
Cholinesterase = Cholinesterase (Equus caballus, UniProt P81908); experiment: Inhibition of equine serum BuChE using butyrylthiocholine iodide as substrate pretreated for 10 mins followed by substrate addition measured at 12 secs interval for 5 mins by Ellman's method
Summary of the method: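 Ellman assay in 0.1 M sodium phosphate pH 7.4, enzyme 0.5 U/mL, DTNB 10 mM; concentration series preincubated 10 min before butyrylthiocholine iodide ([…]); A412 over 5 min at 12 s intervals. IC50 from fitted concentration-response curves, geometric mean of independent experiments, each in triplicate; DMSO ≤0.2% final.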

[20] = target: Acetylcholinesterase (Electrophorus electricus) (UniProt O42275); experiment: Inhibition of Electrophorus electricus AChE at 30 uM using acetylthiocholine iodide as substrate pretreated for 10 mins followed by substrate addition measured at 12 secs interval for 5 mins by Ellman's method relative to control
Summary of the method: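 Enzyme (0.5 U/mL) with DTNB (10 mM) in 0.1 M sodium phosphate pH 7.4; compound at 30 μM preincubated 10 min, then acetylthiocholine or butyrylthiocholine iodide added ([…]); A412 read every 12 s for 5 min. Velocity as percent of vehicle control; means and pooled SD from 2-4 experiments in triplicate. DMSO ≤0.2% final.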

[21] = target: Cholinesterase (Equus caballus) (UniProt P81908); experiment: Inhibition of equine serum BuChE at 30 uM using butyrylthiocholine iodide as substrate pretreated for 10 mins followed by substrate addition measured at 12 secs interval for 5 mins by Ellman's method relative to control
Mus musculus [22] = experiment: Antiinflammatory activity in formalin-induced nociception Swiss mouse model assessed as reduction in time spent licking formalin injected hind paw during neurogenic phase at 100 umol/kg, po pretreated for 1 hr followed by formalin challenge measured up to 5 mins; type: functional, organism-based; summary of the method: as §4

Acetylcholinesterase, sequence (O42275 whole entry): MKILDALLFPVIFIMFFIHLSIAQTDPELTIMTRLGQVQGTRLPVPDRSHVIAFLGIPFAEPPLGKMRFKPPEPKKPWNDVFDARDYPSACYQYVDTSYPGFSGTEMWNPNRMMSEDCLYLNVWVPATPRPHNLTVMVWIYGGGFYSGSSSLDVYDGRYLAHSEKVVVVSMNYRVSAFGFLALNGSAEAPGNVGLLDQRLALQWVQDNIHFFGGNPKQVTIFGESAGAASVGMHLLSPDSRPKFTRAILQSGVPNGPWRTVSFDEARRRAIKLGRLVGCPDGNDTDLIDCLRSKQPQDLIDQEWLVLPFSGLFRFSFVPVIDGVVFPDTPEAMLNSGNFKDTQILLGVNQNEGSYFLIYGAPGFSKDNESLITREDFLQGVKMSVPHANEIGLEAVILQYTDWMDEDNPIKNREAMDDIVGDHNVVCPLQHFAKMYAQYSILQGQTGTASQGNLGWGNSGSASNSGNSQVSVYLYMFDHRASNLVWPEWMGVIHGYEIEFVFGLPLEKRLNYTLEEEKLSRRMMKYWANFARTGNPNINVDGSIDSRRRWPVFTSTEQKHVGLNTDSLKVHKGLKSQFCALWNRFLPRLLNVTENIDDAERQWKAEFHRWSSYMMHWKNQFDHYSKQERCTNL
Cholinesterase (Equus caballus), sequence (P81908 whole entry): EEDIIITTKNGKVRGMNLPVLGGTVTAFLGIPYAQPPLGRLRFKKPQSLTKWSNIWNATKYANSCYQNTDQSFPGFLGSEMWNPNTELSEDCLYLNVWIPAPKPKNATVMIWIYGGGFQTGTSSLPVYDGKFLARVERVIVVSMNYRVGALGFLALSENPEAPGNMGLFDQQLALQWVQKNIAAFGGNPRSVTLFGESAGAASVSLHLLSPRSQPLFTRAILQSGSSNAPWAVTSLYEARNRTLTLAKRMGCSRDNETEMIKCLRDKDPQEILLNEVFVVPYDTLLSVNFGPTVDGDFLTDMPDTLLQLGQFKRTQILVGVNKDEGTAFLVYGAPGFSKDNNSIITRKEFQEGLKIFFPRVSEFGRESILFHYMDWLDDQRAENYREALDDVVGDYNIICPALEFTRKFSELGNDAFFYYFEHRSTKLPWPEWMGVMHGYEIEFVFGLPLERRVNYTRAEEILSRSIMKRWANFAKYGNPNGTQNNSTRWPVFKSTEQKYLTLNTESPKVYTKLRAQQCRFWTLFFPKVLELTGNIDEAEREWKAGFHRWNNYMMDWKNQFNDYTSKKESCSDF
Cholinesterase, sequence (P81908 whole entry): as above
Acetylcholinesterase (Electrophorus electricus), sequence (O42275 24-633 limits assumed): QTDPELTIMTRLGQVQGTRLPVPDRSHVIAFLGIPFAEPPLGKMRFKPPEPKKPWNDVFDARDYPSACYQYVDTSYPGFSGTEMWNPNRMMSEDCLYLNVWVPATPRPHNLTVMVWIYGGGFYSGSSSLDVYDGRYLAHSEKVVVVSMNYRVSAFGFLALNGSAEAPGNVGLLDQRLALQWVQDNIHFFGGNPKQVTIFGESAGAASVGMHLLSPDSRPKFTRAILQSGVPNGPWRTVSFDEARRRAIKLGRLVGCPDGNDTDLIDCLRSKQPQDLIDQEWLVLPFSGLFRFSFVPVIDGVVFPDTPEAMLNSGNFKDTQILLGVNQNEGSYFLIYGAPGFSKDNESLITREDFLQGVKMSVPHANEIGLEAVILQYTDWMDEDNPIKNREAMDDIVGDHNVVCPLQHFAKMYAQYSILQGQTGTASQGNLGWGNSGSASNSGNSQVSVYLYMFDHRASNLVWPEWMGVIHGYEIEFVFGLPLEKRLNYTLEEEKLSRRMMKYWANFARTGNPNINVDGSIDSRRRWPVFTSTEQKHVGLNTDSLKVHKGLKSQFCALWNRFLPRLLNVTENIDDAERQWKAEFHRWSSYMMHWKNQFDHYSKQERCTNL

COc1ccc(/C=C/C(=O)O)cc1O [ISOFERULIC ACID]
pEC50 [1]: < 4.00

COc1cc(/C=C/C(=O)O)ccc1O [FERULATE]
pEC50 [1]: 4.45
pIC50 (SH-SY5Y [2]): 4.93

COc1cc(/C=C/C(=O)OCC2CCN(Cc3ccc(N4CCOCC4)cc3)CC2)ccc1O
pIC50 (Acetylcholinesterase): < 4.52
pEC50 [1]: 4.13

COc1ccc(/C=C/C(=O)OCC2CCN(Cc3ccc(Cl)cc3)CC2)cc1O
pIC50 (Acetylcholinesterase): < 4.52
pEC50 [1]: 4.90

COc1cc(/C=C/C(=O)OCC2CCN(Cc3ccc(Br)cc3)CC2)ccc1O
inhibition (Mus musculus [3]): Active
Activity (Mus musculus [4]): Active
Activity (Mus musculus [5]): Active
pIC50 (Acetylcholinesterase): < 4.52
pEC50 [1]: 4.34
Activity (SH-SY5Y [6]): <50%
cytotoxicity at 24 h, 40 µM [7]: 28%
Activity (SH-SY5Y [8]): Active
Activity [9]: Active
Activity [10]: Active
Activity [11]: inactive
Activity [12]: inactive
Activity (SH-SY5Y [13]): inactive
inhibition in vivo at 100 µmol/kg (Mus musculus [14]): 30%
inhibition in vivo at 100 µmol/kg (Mus musculus [15]): 60%
Activity (Mus musculus [16]): Active
Activity (Mus musculus [17]): Non-Toxic
Activity (Mus musculus [18]): Active
Activity (SH-SY5Y [19]): Toxic

COc1ccc(/C=C/C(=O)OCC2CCN(Cc3ccc(N4CCOCC4)cc3)CC2)cc1O
pIC50 (Acetylcholinesterase): < 4.52
pEC50 [1]: < 4.00

COc1cc(/C=C/C(=O)CC(=O)/C=C/c2ccc(O)c(OC)c2)ccc1O [CURCUMIN]
pIC50 (Cholinesterase): < 3.52

Cc1c(C)c2c(c(C)c1O)CCC(C)(C(=O)O)O2 (configuration not stated) [TROLOX]
pEC50 [1]: 5.31

COc1ccc(CN2CCC(COC(=O)/C=C/c3ccc(OC)c(O)c3)CC2)cc1
pIC50 (Acetylcholinesterase): < 4.52
pEC50 [1]: < 4.00

COc1ccc(/C=C/C(=O)OCC2CCN(Cc3ccc([N+](=O)[O-])cc3)CC2)cc1O
pIC50 (Acetylcholinesterase): < 4.52
pEC50 [1]: < 4.00

COc1ccc(/C=C/C(=O)OCC2CCN(Cc3ccccc3)CC2)cc1O
pIC50 (Acetylcholinesterase): < 4.52
pEC50 [1]: < 4.00

COc1cc(/C=C/C(=O)OCC2CCN(Cc3ccc([N+](=O)[O-])cc3)CC2)ccc1O
inhibition [20]: 50%
inhibition [21]: 4.3%
pIC50 (Acetylcholinesterase): 4.78
pEC50 [1]: 4.33
Activity (SH-SY5Y [2]): Dose-dependent effect
pIC50 (SH-SY5Y [2]): 4.59
cytotoxicity at 24 h, 40 µM [7]: 9%
Activity [9]: Active
Activity [10]: Active
Activity [11]: inactive
Activity [12]: inactive
fold change (FC) (SH-SY5Y [13]): 1.2

COc1ccc(CN2CCC(COC(=O)/C=C/c3ccc(O)c(OC)c3)CC2)cc1
pIC50 (Acetylcholinesterase): < 4.52
pEC50 [1]: 4.11

COc1cc(/C=C/C(=O)OCC2CCN(Cc3ccc4c(c3)OCO4)CC2)ccc1O
pIC50 (Acetylcholinesterase): < 4.52
pEC50 [1]: < 4.00

COc1cc(/C=C/C(=O)OCC2CCN(Cc3ccc(Cl)cc3)CC2)ccc1O
pIC50 (Acetylcholinesterase): < 4.52
pEC50 [1]: 4.69

COc1ccc(/C=C/C(=O)OCC2CCN(Cc3ccc4c(c3)OCO4)CC2)cc1O
pIC50 (Acetylcholinesterase): < 4.52
pEC50 [1]: < 4.00
IC50 (SH-SY5Y [2]): Not Active

COc1ccc(/C=C/C(=O)OCC2CCN(Cc3ccc(Br)cc3)CC2)cc1O
pIC50 (Acetylcholinesterase): < 4.52
pEC50 [1]: < 4.00

COc1cc2c(cc1OC)C(=O)C(CC1CCN(Cc3ccccc3)CC1)C2 (configuration not stated) [DONEPEZIL]
IC50 (SH-SY5Y [2]): Not Active
Activity (SH-SY5Y [6]): <50%

COc1ccc2c(c1)c(CC(=O)O)c(C)n2C(=O)c1ccc(Cl)cc1 [INDOMETHACIN]
Activity (Mus musculus [4]): Active
Activity (Mus musculus [22]): Active
Activity (Mus musculus [5]): Active
inhibition in vivo at 100 µmol/kg (Mus musculus [14]): 50%
inhibition in vivo at 100 µmol/kg (Mus musculus [15]): 42%
Activity (Mus musculus [16]): Active
